# From ChEMBL document CHEMBL3352349, “Synthesis and biological evaluation of new nitrogen-containing diselenides” (Eur J Med Chem, 2014)
# The source made the active and inactive calls. The rule behind the calls is not given here.
# Key:
# [1] = Antioxidant activity assessed as glutathione peroxidase-like activity assessed as time required to reduce the thiol concentration by 50% after addition of H2O2 by UV spectrophotometry; type: physicochemical
# Outline: (§1)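 Tomoda-type thiol peroxidase model run in methanol, or ethanol where needed for solubility, at 25 (±3) °C. Catalyst at 0.1 mM final and PhSH at 2 mM final were mixed. After about 120 s, H₂O₂ was added to 5 mM final. PhSSPh formation was followed at 305 nm, with runs repeated more than three times. T₅₀ is the time to halve the thiol after H₂O₂ addition. Ebselen and (PhSe)₂ were each set to 1.0.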
# [2] = Antioxidant activity assessed as glutathione peroxidase-like activity by UV spectrophotometry relative to ebselen; type: physicochemical; outline: as §1
# [3] = Antioxidant activity assessed as glutathione peroxidase-like activity by UV spectrophotometry relative to (PhSe)2; type: physicochemical; outline: as §1
# [4] = system: Brain; assay: Antioxidant activity in rat brain homogenate assessed as inhibition of Fe(II)-induced TBARS formation after 60 mins by spectrophotometry; type: functional, tissue-based
# [5] = biological target: T1, Thioredoxin reductase 1, cytoplasmic (Rattus norvegicus) (UniProt O89049); assay: Activity of partially purified rat Thioredoxin reductase assessed as NADPH oxidation after 10 mins by spectrophotometry
# T1 sequence (whole entry): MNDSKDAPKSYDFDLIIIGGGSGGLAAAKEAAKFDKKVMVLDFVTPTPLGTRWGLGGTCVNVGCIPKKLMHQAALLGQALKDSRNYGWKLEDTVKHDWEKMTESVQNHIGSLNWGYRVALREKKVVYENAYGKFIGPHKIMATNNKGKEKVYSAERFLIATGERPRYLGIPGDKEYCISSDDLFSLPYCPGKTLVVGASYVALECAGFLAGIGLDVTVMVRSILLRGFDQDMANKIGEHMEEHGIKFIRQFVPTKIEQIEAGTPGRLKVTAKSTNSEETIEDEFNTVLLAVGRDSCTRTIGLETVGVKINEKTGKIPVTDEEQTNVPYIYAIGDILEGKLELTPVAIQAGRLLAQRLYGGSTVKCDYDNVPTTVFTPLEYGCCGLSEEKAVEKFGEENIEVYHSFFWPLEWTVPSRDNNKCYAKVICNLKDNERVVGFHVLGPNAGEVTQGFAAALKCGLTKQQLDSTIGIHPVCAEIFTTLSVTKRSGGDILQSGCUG
# Outline: (§2)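 Enzyme: partially purified TrxR from rat liver. NADPH consumption read at 340 nm over 10 min, with or without the organoselenium compound. Activity is given as nmol NADPH/min/mg. Efficiency is expressed relative to ebselen. In the reference reaction, NADPH oxidation was checked for sensitivity to […] AuCl₃. Details are in the cited reference.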
# [6] = biological target: T1, Thioredoxin reductase 1, cytoplasmic (Rattus norvegicus); assay: Activity of partially purified rat Thioredoxin reductase assessed as NADPH oxidation after 10 mins by spectrophotometry relative to ebselen; outline: as §2
# [7] = biological target: T1, Thioredoxin reductase 1, cytoplasmic (Rattus norvegicus); assay: Activity of partially purified rat Thioredoxin reductase assessed as 5 umol/L AuCl3-mediated inhibition of NADPH oxidation by spectrophotometry
# Outline: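 Partially purified rat liver TrxR was used. NADPH consumption was followed at 340 nm for 10 min in the absence or presence of an organoselenium catalyst. AuCl3 was added to the reaction containing the reference selenium catalyst. Activity was expressed as nmol NADPH/min/mg.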
SMILES,Time [1],Ratio [2],Ratio [3],inhibition [4],Activity [5],Ratio [6],inhibition [7]
CC(Cc1ccccc1)NC(=O)c1ccccc1[Se][Se]c1ccccc1C(=O)NC(C)Cc1ccccc1 (centres undefined),16.87 min,9.14,3.26,Active,0 nmol/min/mg,–,–
O=C(C[Se][Se]CC(=O)NCCc1ccccc1)NCCc1ccccc1,44.9 min,3.43,1.23,Active,19.1 nmol/min/mg,5.6,–
CC(Cc1ccccc1)NC(=O)CC[Se][Se]CCC(=O)NC(C)Cc1ccccc1 (centres undefined),76 min,2.03,–,Active,13.7 nmol/min/mg,4,–
c1ccc([Se][Se]c2ccccc2)cc1,55.04 min,2.8,–,–,–,–,–
O=C(CC[Se][Se]CCC(=O)NCCc1ccccc1)NCCc1ccccc1,81.43 min,1.89,–,Active,16.1 nmol/min/mg,4.7,–
CC(Cc1ccccc1)NC(=O)C[Se][Se]CC(=O)NC(C)Cc1ccccc1 (centres undefined),299.63 min,–,–,Active,0 nmol/min/mg,–,–
O=c1c2ccccc2[se]n1-c1ccccc1 [EBSELEN],154.26 min,–,–,–,3.4 nmol/min/mg,–,> 95%
O=C(NCCc1ccccc1)c1ccccc1[Se][Se]c1ccccc1C(=O)NCCc1ccccc1,29.73 min,5.2,1.85,Active,0 nmol/min/mg,–,–
